Measured values taken from ChEMBL document CHEMBL1151705, “Novel azalides derived from 16-membered macrolides. Part II: Isolation of the linear 9-formylcarboxylic acid and its sequential macrocyclization with an amino alcohol or an azidoamine” (2008).
In brackets after ≈: the same amount, converted by molar mass.

Experiments:
Format in all cases: functional
Streptococcus pneumoniae [1] = assay: Antimicrobial activity against Streptococcus pneumoniae 7 expressing inducible ermB after 20 hrs by agar dilution method; details: Streptococcus pneumoniae, 20 h; read-out: MIC
Method in brief: (§1)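 Streptococci, H. influenzae and M. catarrhalis were precultured on blood agar plates. Suspensions of about 10⁶ CFU/ml were inoculated onto sensitivity disk agar supplemented with 5% horse blood and incubated at 37 °C for 20 h. MIC was read as the lowest drug concentration with no visible growth.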

Haemophilus influenzae [2] = assay: Antimicrobial activity against drug-susceptible Haemophilus influenzae 4 after 20 hrs by agar dilution method; details: Haemophilus influenzae, 20 h; read-out: MIC; method in brief: as §1
Streptococcus pneumoniae [3] = assay: Antimicrobial activity against drug-susceptible Streptococcus pneumoniae DP1 Type1 after 20 hrs by agar dilution method; details: Streptococcus pneumoniae, 20 h; read-out: MIC; method in brief: as §1
Haemophilus influenzae [4] = assay: Antimicrobial activity against drug-susceptible Haemophilus influenzae 1 after 20 hrs by agar dilution method; details: Haemophilus influenzae, 20 h; read-out: MIC; method in brief: as §1
Streptococcus pneumoniae [5] = assay: Antimicrobial activity against Streptococcus pneumoniae 8 expressing inducible ermB after 20 hrs by agar dilution method; details: Streptococcus pneumoniae, 20 h; read-out: MIC; method in brief: as §1
Staphylococcus aureus [6] = assay: Antimicrobial activity against Staphylococcus aureus 5 expressing inducible ermB after 20 hrs by agar dilution method; details: Staphylococcus aureus, 20 h; read-out: MIC
Method in brief: (§2)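 Agar dilution MIC. S. aureus seed culture was grown in sensitivity test broth. Cell suspension (about 10⁶ CFU/ml) was inoculated onto sensitivity disk agar with 5% horse blood and incubated at 37 °C for 20 h. MIC was the lowest drug concentration that prevented visible growth.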

Streptococcus pyogenes [7] = assay: Antimicrobial activity against Streptococcus pyogenes 3 expressing mefA after 20 hrs by agar dilution method; details: Streptococcus pyogenes, 20 h; read-out: MIC; method in brief: as §1
Staphylococcus aureus [8] = assay: Antimicrobial activity against Staphylococcus aureus 4 constitutively expressing ermA after 20 hrs by agar dilution method; method in brief: as §2
Streptococcus pneumoniae [9] = assay: Antimicrobial activity against Streptococcus pneumoniae 6 constitutively expressing ermB after 20 hrs by agar dilution method; details: Streptococcus pneumoniae, 20 h; read-out: MIC; method in brief: as §1
Staphylococcus aureus [10] = assay: Antimicrobial activity against drug-susceptible Staphylococcus aureus 3 after 20 hrs by agar dilution method; details: Staphylococcus aureus, 20 h; read-out: MIC; method in brief: as §2
Staphylococcus aureus [11] = assay: Antimicrobial activity against Staphylococcus aureus 6 expressing inducible ermB after 20 hrs by agar dilution method; method in brief: as §2
Streptococcus pneumoniae [12] = assay: Antimicrobial activity against Streptococcus pneumoniae 9 expressing mefA after 20 hrs by agar dilution method; details: Streptococcus pneumoniae, 20 h; read-out: MIC; method in brief: as §1
Streptococcus pneumoniae [13] = assay: Antimicrobial activity against Streptococcus pneumoniae 4 constitutively expressing ermB after 20 hrs by agar dilution method; details: Streptococcus pneumoniae, 20 h; read-out: MIC; method in brief: as §1
Staphylococcus aureus [14] = assay: Antimicrobial activity against drug-susceptible Staphylococcus aureus 209P JC-1 after 20 hrs by agar dilution method; details: Staphylococcus aureus, 209P, 20 h; read-out: MIC; method in brief: as §2
Streptococcus pneumoniae [15] = assay: Antimicrobial activity against Streptococcus pneumoniae 5 constitutively expressing ermB/mefA after 20 hrs by agar dilution method; details: Streptococcus pneumoniae, 20 h; read-out: MIC; method in brief: as §1
Streptococcus pneumoniae [16] = assay: Antimicrobial activity against drug-susceptible Streptococcus pneumoniae 2 after 20 hrs by agar dilution method; details: Streptococcus pneumoniae, 20 h; read-out: MIC; method in brief: as §1
Haemophilus influenzae [17] = assay: Antimicrobial activity against drug-susceptible Haemophilus influenzae 2 after 20 hrs by agar dilution method; details: Haemophilus influenzae, 20 h; read-out: MIC; method in brief: as §1
Streptococcus pyogenes [18] = assay: Antimicrobial activity against drug-susceptible Streptococcus pyogenes 1 after 20 hrs by agar dilution method; details: Streptococcus pyogenes, 20 h; read-out: MIC; method in brief: as §1
Streptococcus pneumoniae [19] = assay: Antimicrobial activity against Streptococcus pneumoniae 10 expressing mefA after 20 hrs by agar dilution method; details: Streptococcus pneumoniae, 20 h; read-out: MIC; method in brief: as §1
Staphylococcus aureus [20] = assay: Antimicrobial activity against drug-susceptible Staphylococcus aureus 2 after 20 hrs by agar dilution method; details: Staphylococcus aureus, 20 h; read-out: MIC; method in brief: as §2
Haemophilus influenzae [21] = assay: Antimicrobial activity against drug-susceptible Haemophilus influenzae 3 after 20 hrs by agar dilution method; details: Haemophilus influenzae, 20 h; read-out: MIC; method in brief: as §1
Moraxella catarrhalis [22] = assay: Antimicrobial activity against drug-susceptible Moraxella catarrhalis 2 after 20 hrs by agar dilution method; details: Moraxella catarrhalis, 20 h; read-out: MIC; method in brief: as §1
Streptococcus pneumoniae [23] = assay: Antimicrobial activity against drug-susceptible Streptococcus pneumoniae 3 after 20 hrs by agar dilution method; details: Streptococcus pneumoniae, 20 h; read-out: MIC; method in brief: as §1
Streptococcus pyogenes [24] = assay: Antimicrobial activity against Streptococcus pyogenes 2 constitutively expressing ermB after 20 hrs by agar dilution method; method in brief: as §1
Moraxella catarrhalis [25] = assay: Antimicrobial activity against drug-susceptible Moraxella catarrhalis 1 after 20 hrs by agar dilution method; details: Moraxella catarrhalis, 20 h; read-out: MIC; method in brief: as §1

| MIC (Streptococcus pneumoniae [1]) [µg/mL] | MIC (Haemophilus influenzae [2]) [µg/mL] | MIC (Streptococcus pneumoniae [3]) [µg/mL] | MIC (Haemophilus influenzae [4]) [µg/mL] | MIC (Streptococcus pneumoniae [5]) [µg/mL] | MIC (Staphylococcus aureus [6]) [µg/mL] | MIC (Streptococcus pyogenes [7]) [µg/mL] | MIC (Staphylococcus aureus [8]) [µg/mL] | MIC (Streptococcus pneumoniae [9]) [µg/mL] | MIC (Staphylococcus aureus [10]) [µg/mL] | MIC (Staphylococcus aureus [11]) [µg/mL] | MIC (Streptococcus pneumoniae [12]) [µg/mL] | MIC (Streptococcus pneumoniae [13]) [µg/mL] | MIC (Staphylococcus aureus [14]) [µg/mL] | MIC (Streptococcus pneumoniae [15]) [µg/mL] | MIC (Streptococcus pneumoniae [16]) [µg/mL] | MIC (Haemophilus influenzae [17]) [µg/mL] | MIC (Streptococcus pyogenes [18]) [µg/mL] | MIC (Streptococcus pneumoniae [19]) [µg/mL] | MIC (Staphylococcus aureus [20]) [µg/mL] | SMILES | also measured |
| --- | --- | --- | --- | --- | --- | --- | --- | --- | --- | --- | --- | --- | --- | --- | --- | --- | --- | --- | --- | --- | --- |
| 32 (≈ 32.4 µM) | 16 (≈ 16.2 µM) | 0.13 (≈ 0.132 µM) | 64 (≈ 64.9 µM) | 32 (≈ 32.4 µM) | 0.25 (≈ 0.253 µM) | 0.5 (≈ 0.507 µM) | > 128 | > 128 | 0.25 (≈ 0.253 µM) | 0.5 (≈ 0.507 µM) | 0.13 (≈ 0.132 µM) | > 128 | 0.5 (≈ 0.507 µM) | > 128 | 0.13 (≈ 0.132 µM) | 8 (≈ 8.11 µM) | 0.25 (≈ 0.253 µM) | 0.13 (≈ 0.132 µM) | 1 (≈ 1.01 µM) | CCOC(=O)[C@H]1[C@H](C)O[C@@H](O[C@H]2[C@H](N(C)C)[C@@H](O)[C@H](O[C@H]3[C@@H](CC=O)C[C@@H](C)[C@@H](O)CN(C)CCC[C@@H](C/C=C/c4ccnc5ccccc45)OC(=O)C[C@@H](OC(=O)CC)[C@@H]3OC)O[C@@H]2C)C[C@@]1(C)O | MIC (Haemophilus influenzae [21]): 16 µg/mL (≈ 16.2 µM); MIC (Moraxella catarrhalis [22]): 4 µg/mL (≈ 4.06 µM); MIC (Streptococcus pneumoniae [23]): 0.06 µg/mL (≈ 0.0608 µM); MIC (Streptococcus pyogenes [24]): > 128 µg/mL; MIC (Moraxella catarrhalis [25]): 2 µg/mL (≈ 2.03 µM) |
| 8 (≈ 8.11 µM) | 16 (≈ 16.2 µM) | 0.06 (≈ 0.0608 µM) | > 64 | 8 (≈ 8.11 µM) | 0.25 (≈ 0.253 µM) | 0.5 (≈ 0.507 µM) | > 64 | > 64 | 0.25 (≈ 0.253 µM) | 1 (≈ 1.01 µM) | 0.13 (≈ 0.132 µM) | > 64 | 0.5 (≈ 0.507 µM) | > 64 | 0.25 (≈ 0.253 µM) | 8 (≈ 8.11 µM) | 0.13 (≈ 0.132 µM) | 0.13 (≈ 0.132 µM) | 1 (≈ 1.01 µM) | CCOC(=O)[C@H]1[C@H](C)O[C@@H](O[C@H]2[C@H](N(C)C)[C@@H](O)[C@H](O[C@H]3[C@@H](CC=O)C[C@@H](C)[C@@H](O)CN(C)CC(/C=C\Cc4cnc5ccccc5c4)CCOC(=O)C[C@@H](OC(=O)CC)[C@@H]3OC)O[C@@H]2C)C[C@@]1(C)O (stereo not given in full) | MIC (Haemophilus influenzae [21]): 16 µg/mL (≈ 16.2 µM); MIC (Moraxella catarrhalis [22]): 2 µg/mL (≈ 2.03 µM); MIC (Streptococcus pneumoniae [23]): 0.13 µg/mL (≈ 0.132 µM); MIC (Streptococcus pyogenes [24]): > 64 µg/mL; MIC (Moraxella catarrhalis [25]): 2 µg/mL (≈ 2.03 µM) |
| 2 (≈ 2.03 µM) | 8 (≈ 8.11 µM) | 0.015 (≈ 0.0152 µM) | 32 (≈ 32.4 µM) | 2 (≈ 2.03 µM) | 0.13 (≈ 0.132 µM) | 0.25 (≈ 0.253 µM) | > 128 | 128 (≈ 130 µM) | 0.13 (≈ 0.132 µM) | 0.25 (≈ 0.253 µM) | 0.015 (≈ 0.0152 µM) | > 128 | 0.13 (≈ 0.132 µM) | > 128 | 0.03 (≈ 0.0304 µM) | 2 (≈ 2.03 µM) | 0.03 (≈ 0.0304 µM) | 0.015 (≈ 0.0152 µM) | 0.25 (≈ 0.253 µM) | CCOC(=O)[C@H]1[C@H](C)O[C@@H](O[C@H]2[C@H](N(C)C)[C@@H](O)[C@H](O[C@H]3[C@@H](CC=O)C[C@@H](C)[C@@H](O)CN(C)CC(/C=C/Cc4ccc5ncccc5c4)CCOC(=O)C[C@@H](OC(=O)CC)[C@@H]3OC)O[C@@H]2C)C[C@@]1(C)O (stereo not given in full) | MIC (Haemophilus influenzae [21]): 8 µg/mL (≈ 8.11 µM); MIC (Moraxella catarrhalis [22]): 1 µg/mL (≈ 1.01 µM); MIC (Streptococcus pneumoniae [23]): 0.015 µg/mL (≈ 0.0152 µM); MIC (Streptococcus pyogenes [24]): > 128 µg/mL; MIC (Moraxella catarrhalis [25]): 1 µg/mL (≈ 1.01 µM) |
| 4 (≈ 4.06 µM) | 16 (≈ 16.2 µM) | 0.06 (≈ 0.0609 µM) | 64 (≈ 65 µM) | 2 (≈ 2.03 µM) | 0.5 (≈ 0.507 µM) | 1 (≈ 1.01 µM) | > 128 | 64 (≈ 65 µM) | 0.5 (≈ 0.507 µM) | 1 (≈ 1.01 µM) | 0.06 (≈ 0.0609 µM) | 64 (≈ 65 µM) | 1 (≈ 1.01 µM) | 64 (≈ 65 µM) | 0.13 (≈ 0.132 µM) | 16 (≈ 16.2 µM) | 0.25 (≈ 0.254 µM) | 0.06 (≈ 0.0609 µM) | 2 (≈ 2.03 µM) | CCOC(=O)[C@H]1[C@H](C)O[C@@H](O[C@H]2[C@H](N(C)C)[C@@H](O)[C@H](O[C@H]3[C@@H](CC=O)C[C@@H](C)[C@@H](O)CN(C)CCC[C@H](C/C=C/c4cccc5ccccc45)OC(=O)C[C@@H](OC(=O)CC)[C@@H]3OC)O[C@@H]2C)C[C@@]1(C)O | MIC (Haemophilus influenzae [21]): 16 µg/mL (≈ 16.2 µM); MIC (Moraxella catarrhalis [22]): 2 µg/mL (≈ 2.03 µM); MIC (Streptococcus pneumoniae [23]): 0.06 µg/mL (≈ 0.0609 µM); MIC (Streptococcus pyogenes [24]): 64 µg/mL (≈ 65 µM); MIC (Moraxella catarrhalis [25]): 2 µg/mL (≈ 2.03 µM) |
